Experiment [1] has as its target T1, LMW-PTP (Homo sapiens, UniProt P24666).
T1 sequence (P24666 1-158): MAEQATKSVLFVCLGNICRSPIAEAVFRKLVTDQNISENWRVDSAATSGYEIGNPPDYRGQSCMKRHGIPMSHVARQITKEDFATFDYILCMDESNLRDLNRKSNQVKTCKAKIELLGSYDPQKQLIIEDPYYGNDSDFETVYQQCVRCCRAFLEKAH
It counts as biochemical. Conditions: for IC50: read-out: IC50 against LMW-PTP, weak ligands, values in mM; for mode of inhibition of LMW-PTP: Lineweaver-Burk, pNPP as substrate.

A further experiment addresses T2, SHP2 (Homo sapiens, UniProt Q06124).
T2 sequence (Q06124 1-593): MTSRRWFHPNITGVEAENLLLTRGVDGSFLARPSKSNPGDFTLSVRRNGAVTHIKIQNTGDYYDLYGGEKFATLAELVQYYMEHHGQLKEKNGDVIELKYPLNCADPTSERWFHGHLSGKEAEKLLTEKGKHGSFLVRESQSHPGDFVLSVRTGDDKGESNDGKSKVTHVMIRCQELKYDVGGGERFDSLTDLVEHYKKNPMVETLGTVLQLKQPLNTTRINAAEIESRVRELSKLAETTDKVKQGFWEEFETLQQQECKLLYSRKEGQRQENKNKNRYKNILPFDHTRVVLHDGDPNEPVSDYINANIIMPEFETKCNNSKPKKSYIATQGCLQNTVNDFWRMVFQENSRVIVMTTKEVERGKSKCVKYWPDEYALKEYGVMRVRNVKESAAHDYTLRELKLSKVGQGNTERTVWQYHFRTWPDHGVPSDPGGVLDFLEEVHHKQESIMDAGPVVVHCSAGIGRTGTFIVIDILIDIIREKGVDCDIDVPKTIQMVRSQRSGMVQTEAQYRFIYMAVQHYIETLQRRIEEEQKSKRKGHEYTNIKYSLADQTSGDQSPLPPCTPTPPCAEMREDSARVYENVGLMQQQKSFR
Briefly: PTP activity assay with pNPP, SHP2. In kind it is biochemical. Particulars: read-out: IC50 for SHP2; values in mM.

The target in the next experiment is T3, PTP1B (Homo sapiens, UniProt P18031).
T3 sequence (P18031 1-435): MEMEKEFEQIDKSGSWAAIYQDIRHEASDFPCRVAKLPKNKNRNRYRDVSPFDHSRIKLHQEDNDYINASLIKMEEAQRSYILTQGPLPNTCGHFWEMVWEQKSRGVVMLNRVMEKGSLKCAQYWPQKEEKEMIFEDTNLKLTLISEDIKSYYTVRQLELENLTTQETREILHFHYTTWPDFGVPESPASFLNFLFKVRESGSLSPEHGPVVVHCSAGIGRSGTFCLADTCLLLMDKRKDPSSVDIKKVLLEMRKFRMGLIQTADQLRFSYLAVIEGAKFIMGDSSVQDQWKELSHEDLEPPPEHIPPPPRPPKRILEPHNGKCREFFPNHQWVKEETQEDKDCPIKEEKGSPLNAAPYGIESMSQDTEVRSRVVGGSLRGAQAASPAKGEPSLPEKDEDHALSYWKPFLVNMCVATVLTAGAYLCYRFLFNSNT
Briefly: PTP activity assay with pNPP, PTP1B. It counts as biochemical. Particulars: read-out: IC50 for PTP1B; values in mM.

A further experiment deals with T4, PTPH1 (Homo sapiens, UniProt P26045).
T4 sequence (P26045 1-913): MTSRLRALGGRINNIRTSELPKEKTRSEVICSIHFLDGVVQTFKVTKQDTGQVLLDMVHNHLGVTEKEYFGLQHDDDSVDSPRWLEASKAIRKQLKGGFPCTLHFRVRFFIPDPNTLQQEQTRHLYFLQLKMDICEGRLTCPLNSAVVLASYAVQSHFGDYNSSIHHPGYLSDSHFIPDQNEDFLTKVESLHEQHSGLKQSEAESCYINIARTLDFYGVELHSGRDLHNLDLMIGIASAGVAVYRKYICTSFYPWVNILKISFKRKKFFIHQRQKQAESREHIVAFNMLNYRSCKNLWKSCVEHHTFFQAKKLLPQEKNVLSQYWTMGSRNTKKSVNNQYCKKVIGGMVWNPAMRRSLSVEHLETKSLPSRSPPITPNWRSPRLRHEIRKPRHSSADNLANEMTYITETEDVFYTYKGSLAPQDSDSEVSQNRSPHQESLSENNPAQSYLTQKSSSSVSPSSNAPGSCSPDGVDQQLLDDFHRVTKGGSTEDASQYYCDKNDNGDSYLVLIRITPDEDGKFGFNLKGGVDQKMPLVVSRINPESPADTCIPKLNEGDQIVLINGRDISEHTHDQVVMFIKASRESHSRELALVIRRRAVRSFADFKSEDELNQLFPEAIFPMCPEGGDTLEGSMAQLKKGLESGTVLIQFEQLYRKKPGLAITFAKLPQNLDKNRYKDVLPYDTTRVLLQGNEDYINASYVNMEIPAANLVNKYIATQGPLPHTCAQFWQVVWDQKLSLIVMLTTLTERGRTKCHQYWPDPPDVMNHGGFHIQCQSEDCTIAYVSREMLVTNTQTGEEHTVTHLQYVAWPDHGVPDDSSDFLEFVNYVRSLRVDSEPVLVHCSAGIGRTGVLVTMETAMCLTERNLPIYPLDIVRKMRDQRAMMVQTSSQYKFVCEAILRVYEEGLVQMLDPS
Briefly: PTP activity assay with pNPP, PTPH1. It counts as biochemical.

The subject of the next experiment is panel of 24 phosphatases. Briefly: Selectivity profiling against panel of 24 phosphatases. It counts as biochemical. Particulars: for inhibitory activity against the phosphatases in the panel: at 200 μM concentration; for preference (selectivity) for LMW-PTP over the panel of other PTPs: over all 24 other phosphatases.
The target in experiment [2] is T1, LMW-PTP. The experiment can be described thus: Screen of SPAA-based focused library at ~10 μM, LMW-PTP. Particulars: compound concentration ~10 μM, crude library wells. It counts as biochemical.
Experiment [3] concerns insulin induced AKT phosphorylation in HepG2 cells. Briefly: Insulin induced AKT phosphorylation in HepG2 cells. In kind it is cell-based. Particulars: 2 h pretreatment, 50 nM insulin 30 min, compound 33 at 16 μM. The essentials:
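HepG2 cells grown in DMEM with 10% FBS at 37 °C and 5% CO2. At 60-80% confluence, cells were serum-starved overnight, then given vehicle or test compound for 2 h. They were left unstimulated or stimulated with 50 nM insulin for 30 min, then lysed. Immunoblotting used a 10% polyacrylamide gel with anti-phospho-AKT and anti-AKT antibodies, ECL detection and densitometry. pAKT/AKT ratios were normalized to vehicle.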

In the case of `O=S(=O)(O)CCN1CCOCC1` [MES], on LMW-PTP [1], the concentration for half-maximal inhibition (IC50) was > 10 mM.

Take `NC(=O)C(c1ccccc1)S(=O)(=O)O` (centres unmarked) [SPAA, SulfoPhenyl Acetic Amide]: the half-maximal inhibitory concentration (IC50) is > 50 mM at SHP2, 2 mM at LMW-PTP [1] and > 50 mM at PTP1B.

For `Cc1c(Br)cc(NC(=O)C(c2ccccc2)S(=O)(=O)O)cc1Br` (centres unmarked) [compound 1], at PTPH1, the IC50 was > 200 µM.

As to `O=C(Nc1ccc(OCc2ccccc2)c(Cl)c1)C(c1ccccc1)S(=O)(=O)O` (centres unmarked) [compound 2], the IC50 on PTPH1 is > 200 µM.

As to `O=C(Nc1ccc2nc(C(F)(F)F)[nH]c2c1)C(c1ccccc1)S(=O)(=O)O` (centres unmarked) [compound 3], on PTPH1, the IC50 is > 200 µM. Also, in the experiment with panel of 24 phosphatases, the “inhibitory activity against the phosphatases in the panel” value (from here on “inhibitory activity … in the panel”) was “no inhibitory activity” and the “preference (selectivity) for LMW-PTP over the panel of other PTPs” value was “greater than 35 fold”.

Take `O=C(Nc1ccc(-n2ccnc2)cc1)C(c1ccccc1)S(=O)(=O)O` (centres unmarked) [compound 4]: the IC50 against PTPH1 was > 100 µM.

As for `O=C(Nc1ccc(N2CCOCC2)cc1)C(c1ccccc1)S(=O)(=O)O` (centres unmarked) [compound 5], the half-maximal inhibitory concentration (IC50) on PTPH1 is > 200 µM. The “inhibitory activity … in the panel” value in the experiment on panel of 24 phosphatases is “no inhibitory activity”.

Take `O=C(Nc1cnc2ccccc2c1)C(c1ccccc1)S(=O)(=O)O` (centres unmarked) [compound 6]: the IC50 on PTPH1 is > 200 µM. Further, the “inhibitory activity … in the panel” value with panel of 24 phosphatases is reported as “no inhibitory activity”.

`O=C(Nc1nc2ccccc2s1)C(c1ccccc1)S(=O)(=O)O` (centres unmarked) [compound 7]: the IC50 against PTPH1 was > 200 µM. Besides, the “mode of inhibition of LMW-PTP” value at LMW-PTP [1] was “competitive”.

Turning to `O=C(Nc1cc(C(F)(F)F)cc(C(F)(F)F)c1)C(c1ccccc1)S(=O)(=O)O` (centres unmarked) [compound 8], the IC50 against PTPH1 is > 200 µM.

Consider `O=C(Nc1ccccc1)C(c1ccccc1)S(=O)(=O)O` (centres unmarked) [compound 9], for which the “inhibitory activity toward LMW-PTP (in words)” value on LMW-PTP [1] was “significantly reduced activities”. In addition, the “fold decrease in inhibitory activity versus compound 7” value at LMW-PTP [1] (relative to compound 7) is given as > 15 fold.

`O=C(Nc1nccs1)C(c1ccccc1)S(=O)(=O)O` (centres unmarked) [compound 10]: the “inhibitory activity toward LMW-PTP (in words)” value on LMW-PTP [1] is on record as “significantly reduced activities”.

On to `CCCNC(=O)C(c1ccccc1)S(=O)(=O)O` (centres unmarked) [compound 11], for which the “inhibition against LMW-PTP in library screen” value against LMW-PTP [2] was “inactive”. Moreover, the “inhibitory activity toward LMW-PTP (in words)” value against LMW-PTP [1] is “inactive”.

With `O=C(Nc1nc2ccc([N+](=O)[O-])cc2s1)C(c1ccccc1)S(=O)(=O)O` (centres unmarked) [compound 28], the IC50 on PTPH1 was > 100 µM. For the same compound, the “preference (selectivity) for LMW-PTP over the panel of other PTPs” value in the experiment with panel of 24 phosphatases is “over 50 fold”. At LMW-PTP [1], the “fold more active than compound 7 against LMW-PTP” value is 3.5 fold and the “mode of inhibition of LMW-PTP” value was “competitive”.

Take `CCOC(=O)c1ccc2nc(NC(=O)C(c3ccccc3)S(=O)(=O)O)sc2c1` (centres unmarked) [compound 32]: the “fold more active than compound 7 against LMW-PTP” value on LMW-PTP [1] is on record as 2.5 fold.

On to `O=C(Cc1ccccc1)Nc1nc2ccc([N+](=O)[O-])cc2s1` [compound 33], for which, in experiment [3], the “effect on insulin induced AKT phosphorylation (in words)” value is given as “no effect”. For the same compound, the “inhibitory activity toward LMW-PTP (in words)” value at LMW-PTP [1] was “completely abolishes”.

As usually defined, the IC50 is the midpoint of a concentration-inhibition curve.
